Source: ChEMBL document CHEMBL2439995, “Synthesis and Evaluation of Quinazolone Derivatives as a New Class of c-KIT G-Quadruplex Binding Ligands” (ACS Med Chem Lett, 2013)
Active and inactive are the calls of the source. The calls are words filed in the database; no cut-off is given here.

Columns and labels:
[1] = tested on: MCF7; assay: Binding affinity to c-KIT2 mutant G-quadruplex DNA isolated from human MCF7 cells at 2.5 uM after 48 hrs by dual luciferase reporter gene assay; type: cell-based
Procedure, shortened: (§1)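 MCF-7 cells transiently transfected with a luciferase plasmid carrying the full-length wild-type c-KIT promoter or its mutant, plus pRL-TK. Cells treated 48 h with compound at 2.5 µM or a range of concentrations. Firefly signal normalized to pRL-TK, expressed relative to untreated cells (100%). Triplicates, three independent experiments, standard error.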

[2] = tested on: MCF7; assay: Binding affinity to full length wild type c-KIT2 G-quadruplex DNA isolated from human MCF7 cells at 2.5 uM after 48 hrs by dual luciferase reporter gene assay; type: cell-based; procedure, shortened: as §1
[3] = tested on: MCF7; assay: Binding affinity to full length wild type c-KIT1 G-quadruplex DNA isolated from human MCF7 cells at 2.5 uM after 48 hrs by dual luciferase reporter gene assay; type: cell-based; procedure, shortened: as §1
[4] = tested on: HGC-27; assay: Cytotoxicity against HGC27 cells assessed as cell viability after 48 hrs by MTT assay; type: functional, cell-based; details: Homo sapiens, HGC-27, 48 h
[5] = Binding affinity to duplex DNA (unknown origin) up to 20 uM by surface plasmon resonance method
Procedure, shortened: (§2)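 SPR binding to immobilized c-KIT1 G-quadruplex or duplex DNA, ligand injected at various concentrations, up to 20 µM. KD obtained by global fitting of the kinetic data to a 1:1 Langmuir binding model.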

[6] = Binding affinity to biotinylated c-KIT1 G-quadruplex DNA (unknown origin) by surface plasmon resonance method; procedure, shortened: as §2
[7] = Binding affinity to F10T duplex DNA (unknown origin) assessed as change in melting temperature at 5 uM by FRET assay
[8] = Binding affinity to F-c-KIT2-T G-quadruplex DNA (unknown origin) assessed as change in melting temperature at 5 uM by FRET assay
[9] = Binding affinity to F-c-KIT1-T G-quadruplex DNA (unknown origin) assessed as change in melting temperature at 5 uM by FRET assay
[10] = tested on: MCF7; assay: Binding affinity to c-KIT1 mutant G-quadruplex DNA isolated from human MCF7 cells at 2.5 uM after 48 hrs by dual luciferase reporter gene assay; type: cell-based; procedure, shortened: as §1
[11] = tested on: HGC-27; assay: Downregulation of c-KIT mRNA expression in HGC27 cells after 24 hrs by RT-PCR analysis relative to control; type: functional, cell-based; details: Homo sapiens
Procedure, shortened: (§3)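 HGC-27 gastric carcinoma cells treated 24 h at final 1.25, 2.5 or 5 µM. c-KIT mRNA quantified by RT-PCR against β-actin, relative to control.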

[12] = tested on: HGC-27; assay: Downregulation of c-KIT mRNA expression in HGC27 cells at 5 uM after 24 hrs by RT-PCR analysis relative to control; type: functional, Homo sapiens; procedure, shortened: as §3
[13] = tested on: HGC-27; assay: Downregulation of c-KIT mRNA expression in HGC27 cells at 2.5 uM after 24 hrs by RT-PCR analysis relative to control; type: functional, Homo sapiens; procedure, shortened: as §3
[14] = tested on: HGC-27; assay: Downregulation of c-KIT mRNA expression in HGC27 cells at 1.25 uM after 24 hrs by RT-PCR analysis relative to control; type: functional, Homo sapiens; procedure, shortened: as §3
[15] = tested on: MCF7; assay: Binding affinity to c-KIT2 mutant G-quadruplex DNA isolated from human MCF7 cells at 5 uM after 48 hrs by dual luciferase reporter gene assay relative to control; type: cell-based; procedure, shortened: as §1
[16] = tested on: MCF7; assay: Binding affinity to c-KIT1 mutant G-quadruplex DNA isolated from human MCF7 cells at 5 uM after 48 hrs by dual luciferase reporter gene assay relative to control; type: cell-based; procedure, shortened: as §1
[17] = tested on: MCF7; assay: Binding affinity to full length wild type c-KIT2 G-quadruplex DNA isolated from human MCF7 cells at 5 uM after 48 hrs by dual luciferase reporter gene assay relative to control; type: cell-based; procedure, shortened: as §1
[18] = tested on: MCF7; assay: Binding affinity to full length wild type c-KIT1 G-quadruplex DNA isolated from human MCF7 cells at 5 uM after 48 hrs by dual luciferase reporter gene assay relative to control; type: cell-based; procedure, shortened: as §1
[19] = tested on: MCF7; assay: Binding affinity to full length wild type c-KIT2 G-quadruplex DNA isolated from human MCF7 cells after 48 hrs by dual luciferase reporter gene assay; type: cell-based; procedure, shortened: as §1
[20] = tested on: MCF7; assay: Binding affinity to full length wild type c-KIT1 G-quadruplex DNA isolated from human MCF7 cells after 48 hrs by dual luciferase reporter gene assay; type: cell-based; procedure, shortened: as §1
[21] = Binding affinity to c-KIT2 G-quadruplex DNA (unknown origin) at 25 uM by CD spectrophotometric analysis
Procedure, shortened: (§4)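 Circular dichroism spectra of 5 µM c-KIT1 or c-KIT2 oligonucleotide in 10 mM Tris–HCl, pH 7.2, 100 mM KCl, recorded with and without 25 µM ligand. Bands near 263 nm (positive) and 240 nm (negative) monitored.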

[22] = Binding affinity to c-KIT1 G-quadruplex DNA (unknown origin) at 25 uM by CD spectrophotometric analysis; procedure, shortened: as §4

SMILES	inhibition [1]	inhibition [2]	inhibition [3]	IC50 [4] [µM]	Activity [5]	Kd [6] [µM]	ΔTm [7] [°C]	ΔTm [8] [°C]	ΔTm [9] [°C]	inhibition [10]	also measured
CN1CCN(c2cc3nc(/C=C/c4ccc(C(=O)NCCCN5CCCC5)cc4)n(-c4ccccc4)c(=O)c3cc2F)CC1	inactive	Active	Active	12.3	inactive	1.99	0.4	16.8	15.9	inactive	–
CN1CCN(c2cc3nc(/C=C/c4ccc(NC(=O)CN5CCCCC5)cc4)n(-c4ccccc4)c(=O)c3cc2F)CC1	inactive	Active	Active	1.3	–	–	0.1	7.5	4.2	inactive	–
CN1CCN(c2cc3nc(/C=C/c4ccc(NC(=O)CCN5CCCC5)cc4)n(-c4ccccc4)c(=O)c3cc2F)CC1	inactive	Active	Active	13.4	inactive	1.88	0	12.4	11.3	inactive	–
CCN(CC)CCC(=O)Nc1ccc(/C=C/c2nc3cc(N4CCN(C)CC4)c(F)cc3c(=O)n2-c2ccccc2)cc1	inactive	Active	Active	6.8	inactive	0.612	0	13.6	11.1	inactive	Activity [11]: Dose-dependent effect; Activity [12]: 52.5%; Activity [13]: 22.8%; Activity [14]: 4.9%; inhibition [15]: 22%; inhibition [16]: 22%; inhibition [17]: 45%; inhibition [18]: 45%; inhibition [19]: Dose-dependent effect; inhibition [20]: Dose-dependent effect; Activity [21]: Active; Activity [22]: Active
CN1CCN(c2cc3nc(/C=C/c4ccc(NC(=O)CCN5CCCCC5)cc4)n(-c4ccccc4)c(=O)c3cc2F)CC1	inactive	Active	Active	8.2	inactive	0.916	0	12.6	10.7	inactive	–
CN1CCN(c2cc3nc(/C=C/c4ccc(C(=O)NCCN5CCCC5)cc4)n(-c4ccccc4)c(=O)c3cc2F)CC1	inactive	Active	Active	17.2	inactive	15.7	0.4	13.4	12.3	inactive	–
CN(C)CCNC(=O)c1ccc(/C=C/c2nc3cc(N4CCN(C)CC4)c(F)cc3c(=O)n2-c2ccccc2)cc1	inactive	Active	Active	21.2	inactive	1.16	0.5	15.9	15.1	inactive	–
Cc1ccc(NC(=O)c2ccc(CN3CCN(C)CC3)cc2)cc1Nc1nccc(-c2cccnc2)n1 [IMATINIB]	–	–	–	3.8	–	–	–	–	–	–	–
CCN(CC)CC(=O)Nc1ccc(/C=C/c2nc3cc(N4CCN(C)CC4)c(F)cc3c(=O)n2-c2ccccc2)cc1	inactive	Active	Active	18.4	–	–	0	7.8	5.5	inactive	–
CCN(CC)CCNC(=O)c1ccc(/C=C/c2nc3cc(N4CCN(C)CC4)c(F)cc3c(=O)n2-c2ccccc2)cc1	inactive	Active	Active	8.6	inactive	1.37	0.4	14.3	13.4	inactive	Activity [11]: Dose-dependent effect; Activity [12]: 35.7%; Activity [13]: 10.4%; Activity [14]: 5.7%; inhibition [15]: 20%; inhibition [16]: 20%; inhibition [17]: 37%; inhibition [18]: 37%; inhibition [19]: Dose-dependent effect; inhibition [20]: Dose-dependent effect; Activity [21]: Active; Activity [22]: Active
CN1CCN(c2cc3nc(/C=C/c4ccc(NC(=O)CN5CCCC5)cc4)n(-c4ccccc4)c(=O)c3cc2F)CC1	inactive	Active	Active	2.3	inactive	0.784	0	9.4	6.4	inactive	–
